RGS4 block: inhibitors of human RGS4; B-score at 10 µM; HEK293 M3R/RGS4 inducible, Fluo-4 calcium flux; stronger effect = higher value; triggered by carbachol at its EC20; AID 463165; P49798; 0.45% of 310,000 active;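 active means B-score, a plate-corrected calcium signal, over three deviations above library mean, with baseline fluorescence within five deviations of library mean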;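 further: RGS4 expression induced by doxycycline in cells with stable M3 receptor; B-score is computed from the integrated fluorescence ratio over baseline after carbachol; higher B-score means a larger calcium signal and so more RGS4 inhibition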
Target sequence (P49798 whole entry, looked up): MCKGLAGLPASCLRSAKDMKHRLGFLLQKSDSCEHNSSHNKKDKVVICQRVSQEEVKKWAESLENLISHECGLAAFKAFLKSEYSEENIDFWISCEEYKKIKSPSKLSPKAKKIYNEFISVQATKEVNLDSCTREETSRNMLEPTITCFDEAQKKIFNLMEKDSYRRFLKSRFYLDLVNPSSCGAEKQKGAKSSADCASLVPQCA
MrgX1 allo act: human MrgX1 positive allosteric modulation, primary screen. 0.63% of 310,000 active. B-score at 10 µM. MrgX1-HEK293, Fluo-4 calcium flux, FDSS; stronger effect = higher value. Q96LB2;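 active means plate-corrected calcium response at least 3 library SD above typical, normal starting fluorescence, not activating the receptor alone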;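 further: compound read alongside a low EC10 to EC30 dose of BAM8-22 agonist; peak minus trough fluorescence over baseline measured at the second addition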
Target sequence (Q96LB2 whole entry, looked up): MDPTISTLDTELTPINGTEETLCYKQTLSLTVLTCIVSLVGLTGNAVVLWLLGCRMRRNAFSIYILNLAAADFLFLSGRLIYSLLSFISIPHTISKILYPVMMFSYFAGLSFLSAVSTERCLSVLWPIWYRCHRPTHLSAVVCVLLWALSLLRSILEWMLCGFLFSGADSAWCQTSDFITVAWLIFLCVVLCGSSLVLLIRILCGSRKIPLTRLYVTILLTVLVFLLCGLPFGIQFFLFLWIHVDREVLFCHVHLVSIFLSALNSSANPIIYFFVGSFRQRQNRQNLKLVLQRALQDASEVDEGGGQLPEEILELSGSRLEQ
MrgX1 ag: human MrgX1 receptor agonism, primary screen. Q96LB2. B-score at 10 µM. 0.44% of 310,000 active. MrgX1-HEK293 cells, Fluo-4 calcium fluorescence, agonist mode; stronger effect = higher value;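 active means calcium response B-score plate-corrected fluorescence ratio at least 3 library SD, with starting fluorescence B-score inside 5 SD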
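Test system: Stable human MrgX1 HEK293 cell line | Schedule: Overnight plating before 1 h dye loading | Read-out basis: Baseline-normalised fluorescence change ratio, B-scored | Detection: Kinetic calcium dye fluorescence, Fluo-4 NW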
RGS4 pot: RGS4 potentiation or activation. B-score at 10 µM. HEK293 M3R/inducible RGS4, carbachol calcium flux Fluo4; stronger effect = lower value. 0.92% of 310,000 active;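 active means B-score of the integrated calcium signal more than 4 SD below the library mean, with starting fluorescence not abnormally high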;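 further: negative B-score means reduced calcium response which marks RGS4 activation or potentiation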
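Material: M3R-expressing HEK293 line, RGS4 induced by doxycycline | Schedule: Overnight RGS4 induction, 30 min dye load 37 °C, 20 min compound RT | Measured by: Fluo4 fluorescence kinetic imaging of calcium | Read-out: Integrated calcium ratio converted to B score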
MrgX1 antag: blocks BAM8-22 activation of human MrgX1 receptor; 1.3% of 310,000 active; B-score at 10 µM; AID 588676; MRGX1-HEK293 calcium flux, Fluo-4, BAM8-22 antagonism; stronger effect = lower value;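 active means calcium-response B-score plate-corrected more than 3 library SD below zero, starting fluorescence within 5 deviations, no agonist response on first addition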;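 further: peak minus trough fluorescence over baseline after final BAM8-22 challenge near maximal dose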
An asterisk follows results filed as active; i = inactive; nt = no result shown. Hits are enriched below; roughly 3.5% of the tested compounds scored in any of these assays.

SMILES | RGS4 block | MrgX1 allo act | MrgX1 ag | RGS4 pot | MrgX1 antag
O=C(NC(C(=O)c1ccccc1)N1CCOCC1)c1ccccc1 (stereo unspecified) | i | i | i | i | i
CC(C)c1ccc(OCC(=O)NNC(=S)NC(=O)c2ccco2)c(Br)c1 | i | i | i | -9.5* | i
CC(NC(=O)/C(=C\c1ccco1)NC(=O)c1ccccc1Br)C(=O)O (stereo unspecified) | i | i | i | i | i
CC(Oc1ccc(Cl)cc1)C(=O)NNC(=S)NC(=O)c1ccco1 (stereo unspecified) | i | i | 90* | i | i
Cc1cc(/C=C2\SC(=S)NC2=O)c(C)[nH]1 | i | i | 38* | i | i
c1ccc2c(c1)Cc1ccccc1O2 | nt | i | i | nt | i
C/C(=N\NC(=O)c1ccc(Cn2cc(Br)cn2)o1)c1ccc(NC(=O)c2ccoc2C)cc1 | i | nt | nt | -9.5* | nt
Cc1onc(-c2c(F)cccc2Cl)c1C(=O)NC(=S)Nc1c(C)n(C)n(-c2ccccc2)c1=O | i | i | i | -9.9* | i
CC(=O)Nc1ccc(OCCOc2ccc(/C=C3/C(=N)N4C=CSC4=NC3=O)cc2)cc1 | i | i | 30* | i | i
CCCOc1ccc(NC(=O)Cc2ccc(S(=O)(=O)N3CCOCC3)s2)cc1OCCC | i | i | i | i | -4.7*
Cc1c(Cl)c([N+](=O)[O-])nn1Cc1ccc(C(=O)Nc2ccc(Cl)cn2)o1 | i | i | i | i | -6.9*
COc1ccc(Nc2nc(-c3ccc4c(c3)NC(=O)CO4)cs2)cc1 | i | i | i | i | i
Cc1nc2ccc(Cl)cc2nc1C | i | i | i | i | i
CCOC(=O)c1c(S(=O)(=O)Nc2ccc(F)cc2C)c(C)n(C)c1C | i | i | i | i | i
Cc1cc(C)nc(/N=C(\N)Nc2ccc(S(N)(=O)=O)cc2)n1 | i | i | i | i | i
COc1cccc(-c2cc(C(=O)N3CCN(c4ncccn4)CC3)c3ccccc3n2)c1 | i | i | i | -7* | i
Cc1c(NC(=O)Cc2noc3ccccc23)cccc1[N+](=O)[O-] | i | i | i | i | i
CCn1cc(C2=NOC(C(=O)Nc3cccc(C(C)=O)c3)C2)c(C)n1 (stereo unspecified) | i | i | i | i | -4.8*
CCC(Sc1nc(N)cc(N)n1)C(=O)O (stereo unspecified) | i | i | i | i | i
O=C(Nc1ccccc1)c1cc2ccccc2c(=O)s1 | i | i | i | i | -7.8*
COc1ccc(-c2nnc(SCc3cc(C)cc(C)c3)o2)cc1 | i | i | i | -7.2* | i
Cc1ccc(C(=O)c2no[n+]([O-])c2C(=O)c2ccc(C)cc2)cc1 | i | i | 31* | -8.8* | i
COc1cc(-c2nnc(SCC3(c4ccc(Br)cc4)OCCO3)o2)cc(OC)c1OC | i | i | i | i | i
CC(=O)N(c1nc(/C=C\C(=O)O)cs1)c1ccccc1F | i | i | 32* | i | i
CCN1C(=O)/C(=C2\SC(=S)N(c3c(C)n(C)n(-c4ccccc4)c3=O)C2=O)c2ccccc21 | i | i | i | i | i
SMILES | RGS4 block | MrgX1 allo act | MrgX1 ag | RGS4 pot | MrgX1 antag
CCn1c(SCC(=O)N2c3ccccc3CCc3ccccc32)nc2c1c(=O)n(C)c(=O)n2C | i | i | i | i | i
CCCOc1ccc(C(C(=O)OCCN(CC)CC)c2ccccc2)cc1 (stereo unspecified) | i | i | i | -7.4* | -4.6*
CCn1cnc2cc(NCc3ccc(OC)cc3)ccc21 | i | i | i | i | i
Cc1ccc(S(=O)(=O)CCC(=O)c2cccc([N+](=O)[O-])c2)cc1 | i | i | 33* | i | i
CC(=N)c1c(O)c2ccccc2oc1=O | i | i | i | i | i
CN(C)c1ccc(/C=C2\C(=N)N3C(=NC2=O)Sc2cc(S(C)(=O)=O)ccc23)cc1 | i | i | 29* | i | i
Cc1ccc(-c2nc3cnccn3c2Nc2ccc3c(c2)OCO3)o1 | i | i | i | i | i
Clc1ccc(-n2nnnc2-c2ccccc2)cc1 | nt | i | i | nt | i
O=C(CCN1CCN2CCCC2C1)N1c2ccccc2Sc2ccc(Cl)cc21 (stereo unspecified) | i | i | i | i | i
COc1ccc(CCNc2oc(COc3ccccc3Cl)nc2C#N)cc1OC | i | i | i | -7.3* | i
O=C(CC(=O)NC1CCCCC1)N/N=C/c1cccc2ccccc12 | i | i | i | i | i
O=C(c1ccc2nc3ccccc3c(=O)n2c1)N1CCN(Cc2ccc3c(c2)OCO3)CC1 | i | i | i | i | -9.6*
CN(C)CC/C=C1/c2ccc(F)cc2Sc2ccc(Cl)cc21 | i | i | i | -7.8* | i
COc1ccc([N+](=O)[O-])cc1NC(=O)C(C)OC(=O)c1ccccn1 (stereo unspecified) | i | i | i | i | i
Cc1ccc(-c2nnc(N3CCN(C(=O)COc4cccc(C)c4)CC3)c3ccccc23)cc1 | i | i | i | -7.3* | i
COc1ccc(-c2noc3c2-c2nc(-c4c(F)cccc4F)sc2CC3)cc1 | i | i | i | i | i
CC1OC(OC2C(OC3C(O[C@H]4CC[C@]5(C)C6C=C[C@]78OC[C@@]9(CC[C@@H](C)[C@H](C)C97)[C@H](O)C[C@@]8(C)[C@]6(C)CC[C@H]5C4(C)C)OC(C)C(O)C3O)OC(CO)C(O)C2O)C(O)C(O)C1O (stereo partly specified) | i | nt | nt | -7.4* | nt
COc1ccc(C2/C=C\CN(C(=O)Oc3ccc(C(F)(F)F)cc3)CC(=O)N2Cc2ccc(F)cc2)cc1 (stereo unspecified) | i | i | i | i | i
COc1ccccc1/C=c1\sc2nc(-c3ccco3)nn2c1=O | i | i | i | i | i
CCCCCCCCCCCCN1[C@@H](CC(=O)OC)c2cc(C(F)(F)F)ccc2S1(=O)=O | i | i | i | i | -5.8*
CCOC(=O)N1CCN(c2nc(N(c3ccccc3)c3ccccc3)nc(-n3ccnc3)n2)CC1 | i | i | i | -7.1* | i
COc1ccccc1N(CC(=O)Nc1c(C)n(C)n(-c2ccccc2)c1=O)S(=O)(=O)c1ccc(C)cc1 | i | i | i | i | -5.5*
Nc1c(C(=O)OCC2CCCO2)c2nc3ccccc3nc2n1C1CCCC1 (stereo unspecified) | i | i | i | i | i
O=C(Nc1ccc(Cl)cc1)Nc1ccc(N2CCCC2)c(S(=O)(=O)Nc2ccccc2Cl)c1 | i | i | i | i | -6*
